Shown are actives, neighbours in structure and some others; about 1.7% of the full set was active somewhere.
SUMO1-SIM PPI – modulators of SUMO1 protein-protein interactions, primary screen, biochemical, uHTS. actives 0.33% (n = 360,000). SUMO1 binding to a labelled peptide, TR-FRET, 1 h. Small ubiquitin-related modifier 1 (Homo sapiens), P63165. inhibition, % at 20 µM; in the data active = inhibition above about 37%
Pemphigus Ab inh – inhibitors of pemphigus antibody binding to DSG3, primary screen, biochemical, bead-based, flow cytometry, scFv-GFP. AID 588358, 2011. binding (percent of control), % at 10 µM. Desmoglein-3 (Homo sapiens), P32926. DSG3-coupled beads, scFv-anti-DSG3-GFP binding; hits give low values. actives 0.48% (n = 310,000);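 active = binding more than 3 SD below its plate's average and above zero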;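 note: hits lower antibody fragment binding to DSG3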
LMPTP block – LMPTP phosphatase inhibitors, primary screen, biochemical, fluorescence intensity, uHTS | recombinant LMPTP-A, OMFP fluorogenic substrate | inhibition, % at 20 µM | actives 0.22% (n = 360,000) | AID 651560, 2012;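 active = compounds that cut the enzyme signal by at least half of the control window in the single-dose screen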;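 note: plate controls were DMSO wells with enzyme plus substrate for no effect and substrate without enzyme for full effect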
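Test system: LMPTP-A phosphatase enzyme. Amount: LMPTP-A at 0.625 nM final in the reaction. Reagent: OMFP substrate, 400 µM final. Times: 50 min at room temperature. Signal: endpoint fluorescence intensity from OMFP dephosphorylation. Read-out basis: % inhibition. Benchmarks: no-enzyme and uninhibited controls.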
STEP inh – STEP phosphatase inhibitors, primary screen, biochemical, fluorescence intensity, uHTS. recombinant STEP, OMFP fluorogenic substrate. inhibition, % at 20 µM. actives 0.25% (n = 360,000);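 active = inhibition at 20 µM, scaled per plate between control wells, above about 37%, limit read from the data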;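 note: 0% = DMSO with enzyme and substrate and 100% = substrate only without enzyme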
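medium = Bis-Tris buffer pH 6.0, 2.5 mM DTT, 0.005% Tween 20 | test system = STEP (striatal-enriched tyrosine phosphatase) enzyme, cell-free | measure = normalized % inhibition | compound dosing = 20 µM, 1% DMSO | also added = 25 µM OMFP | schedule = reaction 20 min, ambient temperature | measured by = fluorescence read at 480 nm ex / 540 nm em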
Scp1 inh – Scp-1 phosphatase inhibitors, primary screen, biochemical, colorimetric, uHTS; inhibition, % at 20 µM; Recombinant Scp1, phosphopeptide, malachite green phosphate absorbance; AID 493091, 2011; actives 0.88% (n = 340,000);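 active = inhibition above about 50% at 20 µM, limit read from the data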;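 note: plate controls were DMSO wells with enzyme for no effect and wells lacking enzyme for full effect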
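System: SCP-1 catalytic domain; Reagent: Phospho 17-mer peptide substrate; Doses: one concentration, 20 µM, with 1.0% DMSO; Incubation: 45 min room-temperature reaction, 5 min colour, 30 min stabiliser; Signal: Phosphate-binding colour reagent, absorbance read at 630 nm.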
Scp1 confirm – Scp-1 phosphatase inhibitors, retest, confirmation, biochemical, colorimetric, single concentration; shares compounds with Scp1 inh; recombinant SCP-1 catalytic domain, phosphate release, malachite green absorbance; inhibition, % at 20 µM; actives 61% (n = 2,500); AID 540281, 2011;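 note: plate controls were DMSO with enzyme for no effect and buffer wells lacking enzyme for full effect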
MG interference – colorimetric readout interference by compounds, confirmation, artefact control for Scp-1 inhibitor project, biochemical, single concentration; shares compounds with Scp1 inh; Colorimetric interference counterscreen, malachite green absorbance 630 nm; apparent inhibition (interference), % at 20 µM; 2,500 tested, under 10 active; AID 540313, 2011;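 note: compounds added after enzyme reaction finished so only phosphate colour detection is probed; plate controls were DMSO wells with completed Scp-1 reaction for no effect and substrate wells lacking enzyme for full effect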
Scp-1 Tm shift – Scp-1 binding by thermal shift, confirmation, orthogonal assay for Scp-1 inhibitor project, biophysical, differential scanning fluorimetry; actives 25% (n = 1,500); thermal shift relative to vanadate control, % at 40 µM; shares compounds with Scp1 inh; Recombinant SCP1, Sypro Orange thermal shift Tm;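 active = substances whose mean melting-temperature shift, as a percentage of the reference inhibitor's shift, reaches about 5.3%, limit read from the data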;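 note: 0% = Tm of DMSO wells and 100% = Tm with sodium orthovanadate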
* = called active by the depositor; x = no result shown; ! = not confirmed by another sample.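 Rule for the calls, unless noted: active = inhibition of at least 30% at 20 µM; inactive = the rest.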

SMILES	SUMO1-SIM PPI	Pemphigus Ab inh	LMPTP block	STEP inh	Scp1 inh	Scp1 confirm	MG interference	others
CC/C(CC(c1ccccc1)c1c(O)c2ccccc2oc1=O)=N\NC(N)=S (configuration not stated)	-1	x	0	3	56*	46*	1	Scp-1 Tm shift=2
C/C(=N\N=C(N)N)c1ccccc1	2	91	0	0	-4	x	x
Cc1ccccc1-n1c(C)cc(/C=C2/C(=O)NC(=O)N(Cc3ccco3)C2=O)c1C	1	107	2	3	-3	x	x
O=C(NN=Cc1ccc(N(CCCl)CCCl)cc1)c1cccc([N+](=O)[O-])c1	13	x	33	2	93*	72*	-11	Scp-1 Tm shift=3
C/C(=N\N1CCCCCC1)c1c(O)n(-c2ccccc2C)c(=O)[nH]c1=O	0	100	-1	0	1	x	x
COc1ccc(OC(=O)N(C)C[C@@H]2OCc3cnnn3CCCC(=O)N([C@H](C)CO)C[C@@H]2C)cc1	-5	x	-1	0	x	x	x
COc1ccc(-c2cc(-c3ccccc3)[n+](C)c(-c3ccccc3)c2)cc1	-19	110	-1	3	8	x	x
CC(C)N1C(=O)CC2(CC[N+](C)(CCOC(=O)C(O)(c3ccccc3)c3ccccc3)CC2)C1=O (configuration not stated)	1	105	-1	-2	70*	102*	-5	Scp-1 Tm shift=-19
COCCOC(=O)c1c(N)n(Cc2ccco2)c2nc3ccccc3nc12	49*	105	2	2	-1	x	x
O=[N+]([O-])[N-][n+]1cnn(Cc2ccc(Cl)cc2)c1	-1	108	0	1	6	x	x
Cc1cc(/C=C2\C(=O)NC(=O)N(Cc3ccccc3Cl)C2=O)c(C)n1-c1ccc(C(=O)O)cc1	20	98	7	2	66*	67*	-10	Scp-1 Tm shift=-1
COc1ccc(-n2c(/C=C/c3cccc(F)c3)nc3ccccc3c2=O)c(OC)c1	-5	114	5	-2	-2	x	x
C[N+]1(C)CCc2cc3c(cc2[C@H]1[C@@H]1OC(=O)c2c1ccc1c2OCO1)OCO3	3	94	-1	2	99*!	82*	-15	Scp-1 Tm shift=-24
COc1ccc(/C=C2\C(=O)NC(=S)N(C)C2=O)cc1C	72*	108	0	95*	100*	70*	-16	Scp-1 Tm shift=-9
Cc1cc(/C=C2\C(=O)NC(=O)N(c3cccc(F)c3)C2=O)c(C)n1-c1ccc(C(=O)O)c(Cl)c1	1	125	1	19	51*	58*	3	Scp-1 Tm shift=0
Cc1c(P(=S)(c2ccccc2)c2ccccc2)[n+]2ccccc2n1C	-59	96	7	-2	68*	-11	-15
CCOc1ccc(N=C2SCCCN2C)cc1	-1	x	-1	1	103*	86*	-13	Scp-1 Tm shift=-14
COc1cc(OC)c(OC)cc1CNCCc1ccc2c(c1)OCO2	-2	116	1	0	-10	x	x
Cc1ccc(N2C(=O)NC(=O)/C(=C/c3ccc(-c4ccc(C(=O)O)c(Cl)c4)o3)C2=O)cc1	14	100	0	4	58*	55*	-18	Scp-1 Tm shift=-7
O=C(c1cc2c(s1)CCCCCC2)N1CCC2(CC1)OCCO2	4	101	0	-1	-3	x	x
Cc1cc(/C=C2\C(=O)NC(=O)N(Cc3ccccc3)C2=O)c(C)n1-c1ccc(Cl)c(C(=O)O)c1	32	86	16	84*	72*	60*	-19	Scp-1 Tm shift=8.7*
CC12C=CC(=O)C=C1CCC1C2C(O)CC2(C)C1CCC2(C)O (configuration not stated)	2	98	-1	-2	-12	x	x
CN(C)/C=C/C(=O)C(Cl)(Cl)Cl	-1	98	2	2	-1	x	x
O=C1NC(=O)N(Cc2ccccc2)C(=O)/C1=C\C=C\c1ccco1	15	100	3	4	-1	x	x
O=C1NC(=O)N(Cc2ccco2)C(=O)/C1=C/C=C/c1ccco1	92*	102	23	40*	81*	x	x
SMILES	SUMO1-SIM PPI	Pemphigus Ab inh	LMPTP block	STEP inh	Scp1 inh	Scp1 confirm	MG interference	others
C=CC[N+]1(C)CC[C@]23c4c5ccc(O)c4O[C@H]2C(=O)CC[C@@]3(O)[C@H]1C5 (some centres not stated)	1	94	-1	-4	98*	93*	-8	Scp-1 Tm shift=-24
Cc1ccc([C@@H]2C[C@H]3[C@@H](CN2S(=O)(=O)c2ccc(Cl)cc2)C(=O)C[C@@H](c2ccccc2F)N3S(=O)(=O)c2ccc(C)cc2)cc1	-4	99	1	2	x	x	x
NC1=Nc2ccccc2Oc2ccccc21	0	104	1	3	-8	x	x
C[C@@H]1CN([C@H](C)CO)C(=O)c2c(c3ccccc3n2C)-c2ccccc2CO[C@H]1CN(C)Cc1ccc2c(c1)OCCN2C	-5	102	-1	-1	x	x	x
O=c1c2ccccc2nc(-c2ccccc2)n1-c1ccccc1	3	x	-2	-2	-11	x	x
CCOC(C(=O)OCCC[N+](C)(CC)CC)(c1ccccc1)c1ccccc1	-6	102	-3	-1	3	x	x
COc1ccc(Cc2c(O)[nH]c(=S)[nH]c2=O)cc1	4	118	-1	-5	53*	-3	0
O=C(NN=Cc1ccc(N(CCCl)CCCl)cc1)c1cccnc1	-21	104	-2	3	-8	x	x
CCOC(=O)[C@]12Cc3c(cc(OC)c(OC)c3OC)[C@H]1N(C1CCCCC1)C(=O)c1ccccc12	7	x	1	x	x	x	x
CCc1sc(C(=O)N2CCC3(CC2)OCCO3)cc1Br	-2	102	-1	0	54*	-7	-5
CCC1CN1P(=S)(N1CC1CC)N1CC1CC (configuration not stated)	6	93	1	-6	-8	x	x
Cc1nc2c(=O)n(C)c(=O)nc-2n(C)n1	29	82	73*	79*	0	x	x
NC(=O)c1ccc(N=Cc2c(O)n(Cc3ccco3)c(=O)[nH]c2=O)cc1	99*	79*	34	32	87*	67*	-11	Scp-1 Tm shift=-10

Compound activity as filed in PubChem.
